Test results as given in ChEMBL document CHEMBL3352165 (Eur J Med Chem, 2014).

Assays:
[1] = Antitumor activity against human Calu3 cells xenografted in BALB/cA mouse assessed as tumor growth inhibition at 200 mg/kg, po; format: functional; details: Calu-3, read-out: TGI
In short: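 Female BALB/cA nude mice, 6–7 weeks old, implanted s.c. on midright side with 2×10^6 Calu-3 cells in 0.2 ml PBS. Grouped at 60–150 mm³ tumour volume (6 per treated group, 12 vehicle). Oral dosing in 0.5% CMC with 0.1% Tween-80. Caliper volume = L×W²×0.5; inhibition = (1 − T/C)×100% on relative tumour volume; weight tracked for 21 d.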

A-431 = experiment: Cytotoxicity against human A431 cells assessed as inhibition of cell growth after 72 hrs by sulforhodamine B assay; format: functional, cell-based; details: A-431, 72 h
In short: (§1)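 Cells grown in RPMI-1640 with 5% FBS and plated at 5.0×10^4/ml. Next day exposed to 0.5–5000 ng/ml for 3 days. Survival read by sulforhodamine B staining. IC50 taken from growth curves; mean of at least three determinations.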

Mus musculus = experiment: Toxicity in human Calu3 cells xenografted BALB/cA mouse assessed as body weight loss at 200 mg/kg, po measured every other day for 21 days; format: organism-based, Calu-3; design: dose 200 mg/kg, route oral; details: in vivo, 504 h
In short: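 Female BALB/cA nude mice, 6–7 weeks old, implanted s.c. on the mid-right flank with 2×10^6 Calu-3 cells in 0.2 ml PBS. At 60–150 mm³ tumour volume, mice randomised into six per treatment group (twelve vehicle controls). Oral dosing in 0.5% CMC aqueous solution with 0.1% Tween-80. Body weight recorded every other day for 21 d.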

[2] = target: Mast/stem cell growth factor receptor Kit (Homo sapiens, UniProt P10721); experiment: Inhibition of c-KIT (unknown origin) by ELISA method
In short: (§2)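 Phosphotyrosine ELISA with purified kinase (20 ng) and 5 µM ATP in buffer (50 mM HEPES pH 7.4, 20 mM MgCl2, 0.1 mM MnCl2, 0.2 mM Na3VO4, 1 mM DTT), 1 h at 37 °C, DMSO ≤1%. Detection by PY99 antibody, then HRP anti-mouse IgG with o-phenylenediamine, A490. IC50 by Logit from at least three independent tests.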

[3] = target: Receptor tyrosine-protein kinase erbB-2 (Homo sapiens, UniProt P04626); experiment: Inhibition of HER2 (unknown origin) assessed as reduction in autophosphorylation by ELISA method; in short: as §2
[4] = target: Epidermal growth factor receptor (Homo sapiens, UniProt P00533); experiment: Inhibition of HER1 (unknown origin) assessed as reduction in autophosphorylation by ELISA method
[5] = target: Vascular endothelial growth factor receptor 2 (Homo sapiens, UniProt P35968); experiment: Inhibition of KDR (unknown origin) by ELISA method; in short: as §2
MCF7 = experiment: Cytotoxicity against human MCF7 cells assessed as inhibition of cell growth after 72 hrs by sulforhodamine B assay; format: functional, cell-based; details: MCF7, 72 h; in short: as §1
BT-474 = experiment: Cytotoxicity against human BT474 cells assessed as inhibition of cell growth after 72 hrs by sulforhodamine B assay; format: functional, cell-based; details: BT-474, 72 h; in short: as §1
[6] = target: Platelet-derived growth factor receptor beta (Homo sapiens, UniProt P09619); experiment: Inhibition of PDGFRbeta (unknown origin) by ELISA method; in short: as §2
[7] = Cytotoxicity against human SKBR3 cells assessed as inhibition of cell growth after 72 hrs by sulforhodamine B assay; format: functional, cell-based; details: SK-BR-3, 72 h; in short: as §1
[8] = AUC (0 to 24 hrs) in Beagle dog at 240 mg/kg, po administered as single dose measured after 0.25 to 24 hrs post dose by LC/MS/MS method; format: ADME, organism-based, Canis lupus familiaris; design: time < 24 hr, dose 240 mg/kg, route oral; details: plasma
In short: (§3)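 Single oral gavage of 240 mg/kg to beagle dogs (n = 6). Blood sampled at 0.25–24 h, kept on ice, centrifuged within 1 h (1000 × g, 4 °C, 15 min), plasma stored at −20 °C. Drug quantified by validated LC/MS/MS. AUC0–24 from non-compartmental analysis; Cmax and MRT taken directly from concentration–time data.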

[9] = Cmax in Beagle dog at 240 mg/kg, po administered as single dose measured after 0.25 to 24 hrs post dose by LC/MS/MS method; format: ADME, organism-based, Canis lupus familiaris; design: dose 240 mg/kg, route oral; details: in vivo; in short: as §3
MDA-MB-453 = experiment: cells; details: Homo sapiens, MDA-MB-453, 72 h
[10] = Mean residence time in Beagle dog at 240 mg/kg, po administered as single dose measured after 0.25 to 24 hrs post dose by LC/MS/MS method; format: ADME, organism-based, Canis lupus familiaris; design: dose 240 mg/kg, route oral; details: in vivo; in short: as §3
[11] = Tmax in Beagle dog at 240 mg/kg, po administered as single dose measured after 0.25 to 24 hrs post dose by LC/MS/MS method; format: ADME, organism-based, Canis lupus familiaris; design: dose 240 mg/kg, route oral; details: in vivo
In short: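 Beagle dogs (n = 6), single oral gavage dose of 240 mg/kg. Plasma levels measured by validated LC/MS/MS. Tmax read directly from the concentration-time data.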

cells [12] = details: Homo sapiens, SK-OV-3, 72 h
MRC5 = experiment: cells; details: Homo sapiens, MRC5, 72 h
NCI-H460 = experiment: cells; details: Homo sapiens, NCI-H460, 72 h
MDA-MB-231 = experiment: cells; details: Homo sapiens, MDA-MB-231, 72 h
cells [13] = details: Homo sapiens, Calu-3, 72 h

Chain of Mast/stem cell growth factor receptor Kit (P10721 whole entry): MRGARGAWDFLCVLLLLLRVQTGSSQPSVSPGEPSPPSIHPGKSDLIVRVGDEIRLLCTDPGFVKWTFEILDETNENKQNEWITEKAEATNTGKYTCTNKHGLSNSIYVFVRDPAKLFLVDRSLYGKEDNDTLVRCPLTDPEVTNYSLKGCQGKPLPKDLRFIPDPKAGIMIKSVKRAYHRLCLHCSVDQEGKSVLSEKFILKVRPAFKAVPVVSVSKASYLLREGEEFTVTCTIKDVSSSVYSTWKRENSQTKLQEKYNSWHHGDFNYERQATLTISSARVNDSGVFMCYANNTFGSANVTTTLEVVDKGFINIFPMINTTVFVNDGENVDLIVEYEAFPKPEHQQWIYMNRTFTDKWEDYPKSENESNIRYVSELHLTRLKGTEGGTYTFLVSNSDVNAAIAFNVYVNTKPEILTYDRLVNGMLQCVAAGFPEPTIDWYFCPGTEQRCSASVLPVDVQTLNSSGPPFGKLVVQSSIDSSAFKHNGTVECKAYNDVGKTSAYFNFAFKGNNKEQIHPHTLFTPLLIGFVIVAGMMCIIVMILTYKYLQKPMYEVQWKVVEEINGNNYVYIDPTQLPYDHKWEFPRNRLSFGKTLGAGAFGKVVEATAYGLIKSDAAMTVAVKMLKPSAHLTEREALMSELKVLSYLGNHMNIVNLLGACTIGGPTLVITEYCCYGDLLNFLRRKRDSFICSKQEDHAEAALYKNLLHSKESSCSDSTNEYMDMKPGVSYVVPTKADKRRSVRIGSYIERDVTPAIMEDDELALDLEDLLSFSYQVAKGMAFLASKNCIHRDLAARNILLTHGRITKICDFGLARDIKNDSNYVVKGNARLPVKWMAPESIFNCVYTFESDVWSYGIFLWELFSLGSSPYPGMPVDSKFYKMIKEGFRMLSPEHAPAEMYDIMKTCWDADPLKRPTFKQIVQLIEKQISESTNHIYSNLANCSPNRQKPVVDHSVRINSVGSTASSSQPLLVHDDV
Chain of Vascular endothelial growth factor receptor 2 (P35968 whole entry): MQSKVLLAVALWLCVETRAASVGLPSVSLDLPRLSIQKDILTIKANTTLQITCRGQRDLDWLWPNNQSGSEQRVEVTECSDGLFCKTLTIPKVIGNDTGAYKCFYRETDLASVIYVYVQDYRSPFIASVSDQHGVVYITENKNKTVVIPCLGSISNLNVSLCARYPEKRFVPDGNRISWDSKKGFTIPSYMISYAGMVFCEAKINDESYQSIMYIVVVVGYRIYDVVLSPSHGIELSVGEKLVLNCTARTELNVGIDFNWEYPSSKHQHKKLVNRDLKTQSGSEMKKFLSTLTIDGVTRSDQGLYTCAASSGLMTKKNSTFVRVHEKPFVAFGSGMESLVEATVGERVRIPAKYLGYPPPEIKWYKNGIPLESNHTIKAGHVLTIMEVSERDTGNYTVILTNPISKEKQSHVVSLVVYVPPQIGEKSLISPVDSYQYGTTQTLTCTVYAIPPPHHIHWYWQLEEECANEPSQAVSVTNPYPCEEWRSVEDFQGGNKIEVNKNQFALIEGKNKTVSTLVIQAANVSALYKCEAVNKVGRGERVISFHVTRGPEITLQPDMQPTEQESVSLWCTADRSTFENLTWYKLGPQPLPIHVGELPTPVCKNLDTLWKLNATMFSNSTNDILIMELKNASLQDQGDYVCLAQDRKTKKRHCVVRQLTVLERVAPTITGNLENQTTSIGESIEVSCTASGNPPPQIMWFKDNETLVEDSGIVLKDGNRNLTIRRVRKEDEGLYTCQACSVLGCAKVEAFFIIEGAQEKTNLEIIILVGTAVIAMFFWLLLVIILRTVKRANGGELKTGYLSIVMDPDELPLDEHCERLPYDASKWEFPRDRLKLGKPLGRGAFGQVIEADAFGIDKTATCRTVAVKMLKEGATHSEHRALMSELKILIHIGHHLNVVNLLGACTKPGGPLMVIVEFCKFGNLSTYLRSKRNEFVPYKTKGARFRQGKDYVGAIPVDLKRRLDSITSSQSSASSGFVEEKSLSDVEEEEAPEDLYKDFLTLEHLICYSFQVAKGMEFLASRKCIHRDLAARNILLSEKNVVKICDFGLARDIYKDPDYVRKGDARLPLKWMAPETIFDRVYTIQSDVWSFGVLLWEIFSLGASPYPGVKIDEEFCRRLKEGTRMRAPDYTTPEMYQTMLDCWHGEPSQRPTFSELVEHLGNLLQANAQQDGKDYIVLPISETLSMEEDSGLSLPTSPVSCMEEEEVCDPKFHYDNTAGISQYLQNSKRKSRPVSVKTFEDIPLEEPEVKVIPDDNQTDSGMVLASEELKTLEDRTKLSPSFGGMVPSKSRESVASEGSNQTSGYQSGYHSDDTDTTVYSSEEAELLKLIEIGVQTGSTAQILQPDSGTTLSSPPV
Chain of Epidermal growth factor receptor (P00533 whole entry): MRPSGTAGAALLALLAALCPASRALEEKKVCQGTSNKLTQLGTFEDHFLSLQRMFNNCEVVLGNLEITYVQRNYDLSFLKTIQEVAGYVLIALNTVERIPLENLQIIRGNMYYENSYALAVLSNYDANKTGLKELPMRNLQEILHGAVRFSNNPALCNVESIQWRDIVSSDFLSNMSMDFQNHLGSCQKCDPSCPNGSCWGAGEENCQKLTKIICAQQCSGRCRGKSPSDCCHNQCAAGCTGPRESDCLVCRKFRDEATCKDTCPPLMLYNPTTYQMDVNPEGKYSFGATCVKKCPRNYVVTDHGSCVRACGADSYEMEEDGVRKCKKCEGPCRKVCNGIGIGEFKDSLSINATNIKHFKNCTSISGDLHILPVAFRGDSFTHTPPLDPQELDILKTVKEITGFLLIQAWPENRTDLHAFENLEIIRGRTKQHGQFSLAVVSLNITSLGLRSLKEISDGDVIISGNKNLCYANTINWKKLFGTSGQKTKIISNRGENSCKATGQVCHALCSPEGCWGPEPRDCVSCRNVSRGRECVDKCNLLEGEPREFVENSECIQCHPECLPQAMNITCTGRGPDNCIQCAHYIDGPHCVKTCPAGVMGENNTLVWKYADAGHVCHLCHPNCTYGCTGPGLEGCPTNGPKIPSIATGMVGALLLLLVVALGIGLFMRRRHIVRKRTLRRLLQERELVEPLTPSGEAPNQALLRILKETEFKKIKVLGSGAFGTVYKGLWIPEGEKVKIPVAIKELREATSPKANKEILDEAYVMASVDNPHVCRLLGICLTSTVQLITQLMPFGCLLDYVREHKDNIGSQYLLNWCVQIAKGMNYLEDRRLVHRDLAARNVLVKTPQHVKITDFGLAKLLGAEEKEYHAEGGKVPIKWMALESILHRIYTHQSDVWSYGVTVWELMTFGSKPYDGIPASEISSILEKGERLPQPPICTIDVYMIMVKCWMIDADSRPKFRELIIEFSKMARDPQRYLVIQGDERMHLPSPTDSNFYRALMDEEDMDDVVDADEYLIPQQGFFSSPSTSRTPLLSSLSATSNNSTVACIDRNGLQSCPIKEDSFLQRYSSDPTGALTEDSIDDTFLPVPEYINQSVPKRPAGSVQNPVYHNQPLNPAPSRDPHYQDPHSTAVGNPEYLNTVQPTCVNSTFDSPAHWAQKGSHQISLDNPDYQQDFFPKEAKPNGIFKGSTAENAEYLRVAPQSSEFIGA
Chain of Platelet-derived growth factor receptor beta (P09619 whole entry): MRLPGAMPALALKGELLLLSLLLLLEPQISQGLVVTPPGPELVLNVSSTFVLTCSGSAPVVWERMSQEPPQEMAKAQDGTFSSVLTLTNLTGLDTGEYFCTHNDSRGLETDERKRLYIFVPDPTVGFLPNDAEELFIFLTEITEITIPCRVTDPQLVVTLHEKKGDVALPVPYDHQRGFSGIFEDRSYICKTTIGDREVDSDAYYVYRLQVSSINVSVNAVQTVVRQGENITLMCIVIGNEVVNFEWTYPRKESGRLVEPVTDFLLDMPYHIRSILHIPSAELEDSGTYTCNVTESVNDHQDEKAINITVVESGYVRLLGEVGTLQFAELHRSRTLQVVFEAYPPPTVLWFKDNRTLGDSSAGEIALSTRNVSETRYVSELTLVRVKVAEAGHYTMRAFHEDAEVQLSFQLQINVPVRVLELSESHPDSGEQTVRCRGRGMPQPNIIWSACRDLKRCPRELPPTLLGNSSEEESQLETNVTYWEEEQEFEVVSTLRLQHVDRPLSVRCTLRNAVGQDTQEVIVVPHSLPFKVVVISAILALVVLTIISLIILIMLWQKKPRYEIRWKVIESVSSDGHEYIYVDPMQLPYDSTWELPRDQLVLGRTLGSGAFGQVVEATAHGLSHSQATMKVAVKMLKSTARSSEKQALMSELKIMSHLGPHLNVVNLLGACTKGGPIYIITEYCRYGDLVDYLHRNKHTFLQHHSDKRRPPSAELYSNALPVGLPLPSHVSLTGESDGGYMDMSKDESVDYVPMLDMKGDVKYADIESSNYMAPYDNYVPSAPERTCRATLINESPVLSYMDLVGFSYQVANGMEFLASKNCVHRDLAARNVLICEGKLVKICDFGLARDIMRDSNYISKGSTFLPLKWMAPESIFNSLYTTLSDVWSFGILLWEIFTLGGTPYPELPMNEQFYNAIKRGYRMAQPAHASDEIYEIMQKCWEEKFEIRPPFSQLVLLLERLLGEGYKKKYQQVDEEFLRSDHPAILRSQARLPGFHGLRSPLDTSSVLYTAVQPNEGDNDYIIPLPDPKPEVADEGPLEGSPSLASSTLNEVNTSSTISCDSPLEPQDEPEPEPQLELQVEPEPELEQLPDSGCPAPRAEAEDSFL

Row | Compound | IC50 [2] [nM] | IC50 [3] [nM] | IC50 [4] [nM] | IC50 [5] [nM] | IC50 [6] [nM] | IC50 (A-431) [nM] | IC50 (MCF7) [nM] | IC50 (BT-474) [nM] | IC50 [7] [nM] | other results
1 | CCOC(=O)N[C@H](CS(C)(=O)=O)c1ccc(-c2ccc3ncnc(Nc4ccc(OCc5cccc(F)c5)c(Cl)c4)c3c2)o1 | > 200000 | 152 | 89.6 | > 200000 | > 200000 | 884 | 8930 | 120 | 106 | –
2 | CS(=O)(=O)CC(NC1CCCCC1)c1ccc(-c2ccc3ncnc(Nc4ccc(OCc5cccc(F)c5)c(Cl)c4)c3c2)o1 (racemic) | > 200000 | 58.6 | 77.2 | > 200000 | > 200000 | 773 | 9130 | 174 | 162 | –
3 | CCCCOC(=O)N[C@H](CS(C)(=O)=O)c1ccc(-c2ccc3ncnc(Nc4ccc(OCc5cccc(F)c5)c(Cl)c4)c3c2)o1 | > 200000 | 164 | 92.8 | > 200000 | > 200000 | 1090 | 9210 | 1000 | 702 | –
4 | CS(=O)(=O)CCNC(CS(C)(=O)=O)c1ccc(-c2ccc3ncnc(Nc4ccc(OCc5cccc(F)c5)c(Cl)c4)c3c2)o1 (racemic) | > 200000 | 52.2 | 28.7 | > 200000 | > 200000 | 684 | 7010 | 104 | 123 | –
5 | CCCCCCOC(=O)N[C@H](CS(C)(=O)=O)c1ccc(-c2ccc3ncnc(Nc4ccc(OCc5cccc(F)c5)c(Cl)c4)c3c2)o1 | > 200000 | 158 | 110 | > 200000 | > 200000 | 1200 | > 10000 | 1920 | 1050 | –
6 | CC(C)NC(CS(C)(=O)=O)c1ccc(-c2ccc3ncnc(Nc4ccc(OCc5cccc(F)c5)c(Cl)c4)c3c2)o1 (racemic) | > 200000 | 48.3 | – | > 200000 | > 200000 | 623 | 6110 | 94.4 | 101 | –

The next lines start with results.

Row | IC50 [2] [nM] | IC50 [3] [nM] | IC50 [4] [nM] | IC50 [5] [nM] | IC50 [6] [nM] | Compound | IC50 (A-431) [nM] | IC50 (MCF7) [nM] | IC50 (BT-474) [nM] | IC50 [7] [nM] | other results
7 | > 200000 | 3.6 | 6.8 | > 200000 | > 200000 | CN(C)C(CS(C)(=O)=O)c1ccc(-c2ccc3ncnc(Nc4ccc(OCc5cccc(F)c5)c(Cl)c4)c3c2)o1 (racemic) | 604 | 6120 | 48.6 | 36.2 | inhibition in vivo at 200 mg/kg [1]: 58%; Activity (Mus musculus): Non-toxic
8 | > 200000 | 10.6 | 13.5 | > 200000 | > 200000 | CS(=O)(=O)C[C@H](N)c1ccc(-c2ccc3ncnc(Nc4ccc(OCc5cccc(F)c5)c(Cl)c4)c3c2)o1 | 632 | 9340 | 116 | 84.1 | –
9 | > 200000 | 2.9 | 10.8 | > 200000 | > 200000 | CS(=O)(=O)C[C@@H](N)c1ccc(-c2ccc3ncnc(Nc4ccc(OCc5cccc(F)c5)c(Cl)c4)c3c2)o1 | 663 | 6830 | 69.2 | 21 | AUC(0-t) at 24 h [8]: 20300 ng·h/mL; Cmax [9]: 2100 ng/mL; IC50 (MDA-MB-453): 240 nM; MRT [10]: 6.8 h; Tmax [11]: 5 h; IC50 (cells [12]): 410 nM; IC50 (MRC5): > 100000 nM; IC50 (NCI-H460): > 100000 nM; IC50 (MDA-MB-231): > 100000 nM; IC50 (cells [13]): 220 nM
10 | > 200000 | 15.5 | 14.7 | > 200000 | > 200000 | CCNC(CS(C)(=O)=O)c1ccc(-c2ccc3ncnc(Nc4ccc(OCc5cccc(F)c5)c(Cl)c4)c3c2)o1 (racemic) | 884 | 8730 | 109 | 33.9 | –
11 | > 200000 | 26.1 | 30.4 | > 200000 | > 200000 | CN(C)[C@@H](CS(C)(=O)=O)c1ccc(-c2ccc3ncnc(Nc4ccc(OCc5cccc(F)c5)c(Cl)c4)c3c2)o1 | 768 | 6670 | 83.2 | 27.8 | –
12 | > 200000 | 1 | 34.8 | > 200000 | > 200000 | CNC(CS(C)(=O)=O)c1ccc(-c2ccc3ncnc(Nc4ccc(OCc5cccc(F)c5)c(Cl)c4)c3c2)o1 (racemic) | 648 | 6520 | 76.8 | 30.1 | –
13 | > 200000 | 3.4 | 17.6 | > 200000 | > 200000 | CS(=O)(=O)CC(N)c1ccc(-c2ccc3ncnc(Nc4ccc(OCc5cccc(F)c5)c(Cl)c4)c3c2)o1 (racemic) | 683 | 6620 | 75.4 | 26.6 | –
